These results are taken from ChEMBL document CHEMBL3784952, “Design, discovery, modelling, synthesis, and biological evaluation of novel and small, low toxicity s-triazine derivatives as HIV-1 non-nucleoside reverse transcriptase inhibitors” (Bioorg Med Chem, 2016).

The source made the active and inactive calls. The calls are words filed in the database; no cut-off is given here.

The subject of data set [1] is Human immunodeficiency virus 1. Description: Antiviral activity against HIV1 virus-like particles harboring wild type reverse transcriptase infected in human U2OS cells after 24 hrs by Renilla luciferase assay. Type of data set: functional, organism-based. The note with it: read-out: IC50. The gist of the method:
(§1)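 U2OS cells seeded 5 × 10^4 per well, infected next day with HIV-1 VLPs carrying wt or mutant RT at MOI 0.01 with polybrene 6 μg/mL plus compound; 1 h at 37 °C, washed, compound-containing media 24 h, then compound-free media 24 h. Lysate Gluc activity (Renilla luciferase reagent) normalised to protein.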

Data set [2] can be described thus: Cytotoxicity against human U2OS cells assessed as reduction of cell viability after 48 hrs. Format: cell-based. The gist of the method:
(§2)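 Impedance-based real-time viability: U2OS (3.5 × 10^3) or TZM-bl (8.5 × 10^3) cells seeded on electrode plates, compounds in DMSO added 24 h later (final DMSO 0.5%), cell index recorded over a further 48 h. CC50 = concentration lowering cell index by 50% relative to DMSO-only cells.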

Data set [3] addresses Human immunodeficiency virus type 1 reverse transcriptase (Human immunodeficiency virus 1, UniProt Q72547). Description: (§3) Inhibition of HIV1 reverse transcriptase using 234-nt long RNA/18-mer DNA oligonucleotide as template/primer preincubated for 15 mins followed by incubation with template/primer for 40 mins by liquid scintillation counting in presence of alpha[P33]-dCTP.

Data set [4] deals with Human immunodeficiency virus 1. Description: Antiviral activity against HIV1 virion infected in human TZM-bl cells after 48 hrs by firefly luciferase assay. Format: functional, organism-based. The procedure, abridged: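 TZM-bl cells (LTR-driven firefly luciferase), 5 × 10^4 per well, infected next day with ACH-2-derived HIV-1 stock (PMA-induced; 30 ng p24 per well) plus compound for 2 h at 37 °C; medium then replaced with compound-containing medium for 48 h.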

Data set [5] relates to Human immunodeficiency virus 1. Description: Potency index, ratio of nevirapine IC50 to compound IC50 for HIV1 virus-like particles infected in human U2OS cells. Type of data set: functional.
Data set [6] can be described thus: Cytotoxicity against human TZM-bl cells assessed as reduction of cell viability after 48 hrs. Type of data set: cell-based. The gist of the method: as §2
For data set [7], the target named is Human immunodeficiency virus type 1 reverse transcriptase (Human immunodeficiency virus 1) (UniProt Q72547). The description is as §3.
Data set [8] concerns Human immunodeficiency virus 1. In words: Antiviral activity against HIV1 virus-like particles harboring reverse transcriptase K103N mutant infected in human U2OS cells after 24 hrs by Renilla luciferase assay. Type of data set: functional, organism-based. The gist of the method:
as §1

Data set [9] concerns Human immunodeficiency virus 1. Description: Antiviral activity against HIV1 virus-like particles harboring reverse transcriptase Y181C mutant infected in human U2OS cells after 24 hrs by Renilla luciferase assay. Type of data set: functional, organism-based. The procedure, abridged:
as §1

Data set [10] has as its system Human immunodeficiency virus 1. In words: Antiviral activity against HIV1 virus-like particles harboring reverse transcriptase K103N/Y181C double mutant infected in human U2OS cells after 24 hrs by Renilla luciferase assay. Type of data set: functional, organism-based. The gist of the method: as §1
The nature of data set [11]: Selectivity index, ratio of CC50 for human U2OS cells to IC50 for HIV1 virus-like particles infected in U2OS cells. Format: functional.
Data set [12] can be described thus: Selectivity index, ratio of CC50 for human TZM-bl cells to IC50 for HIV1 virion […]. Format: functional.
Data set [13] relates to Human immunodeficiency virus 1. Description: Selectivity ratio of IC50 for HIV1 virus-like particles harboring reverse transcriptase K103N/Y181C double mutant to IC50 for HIV1 virus-like particles harboring wild type reverse transcriptase. Format: functional.
Setting [14] is: Human immunodeficiency virus 1, U2OS, 24 h.
Where [15] appears, read: Human immunodeficiency virus 1, TZM-bl, 48 h, read-out: IC50.

What is called IC50 is the point on the concentration scale where inhibition reaches its midpoint. By CC50 is commonly meant the concentration at which the toxic effect on the cells reaches its halfway point. Consider `Cc1ccc(Nc2nc(NCC3CCCO3)nc(Nc3ccc(C)cc3)n2)cc1` (stereo in doubt; 8), for which the results for the IC50 in data set [1] (u2os), in [3] and in data set [4] (tzm-bl) were 16 µM, “Not Active” and “Not Active”, respectively. Further, the cytotoxic concentration (CC50) at 48 h in data set [2] was more than 50 µM. The “Ratio IC50” value in data set [5] is 10.

Consider `Cc1ccc(Nc2nc(N)nc(Nc3ccc(C)cc3)n2)cc1`, for which the IC50 in [1] (setting [14]) was found to be 2.5 µM; in data set [3] (read-out: IC50), 116 µM; in data set [4] (setting [15]), 5.6 µM. In addition, the CC50 at 48 h in data set [2] came out at 42.2 µM; in [6] it was 57 µM. Moreover, the inhibition result in [7] was “Dose-dependent effect”. For the same compound, the outcome in data set [8], in data set [9] and in data set [10] was inactive. In addition, the “Ratio CC50/IC50” value in [11] is 17; in data set [12] it was 10.

On to `Cc1ccc(Nc2nc(O)nc(Nc3ccc(C)cc3)n2)cc1`, for which the IC50 in data set [1] (setting [14]) was found to be 0.067 µM; in data set [3] (read-out: IC50) it was 55.1 µM; in data set [4] (setting [15]), 0.16 µM; in [10] (Human immunodeficiency virus 1, U2OS), 8 µM. The cytotoxic concentration (CC50) at 48 h in [2] and in data set [6] was more than 12.5 µM each time. Further, the outcome in data set [8] and in [9] was inactive. The “Ratio IC50” value in data set [13] is listed as more than 100.
